Data on 4 molecules can be found in ChEMBL document CHEMBL2434944, “Novel acetamidothiazole derivatives: synthesis and in vitro anticancer evaluation” (Eur J Med Chem, 2013).

The subject of assay [1] is CAKI-1. Put plainly: Growth inhibition of human CAKI-1 cells assessed as cell growth at 10^-5 M after 48 hrs by sulforhodamine B assay relative to control. In kind it is functional. The settings on record: CAKI-1, 48 h, read-out: Activity. In outline: (§1)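 NCI-60 single-dose screen at 10^-5 M. Cells grown in RPMI 1640 with 5% FBS and 2 mM L-glutamine, plated at 5,000–40,000 cells/well according to doubling time, and preincubated 24 h at 37°C, 5% CO2. Compound dissolved in DMSO and added. Exposure 48 h. Adherent cells fixed with cold TCA (10% final), suspension cells with 16% final TCA. Read-out is 0.4% SRB staining, dye solubilised in 10 mM Tris, absorbance at 515 nm. Percent growth is calculated against the time-zero plate and untreated control.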

Assay [2] concerns SK-OV-3. As to the kind of experiment: Growth inhibition of human SKOV3 cells assessed as cell growth at 10^-5 M after 48 hrs by sulforhodamine B assay relative to control. The settings on record: SK-OV-3, 48 h, read-out: Activity. In kind it is functional. Summed up: as §1
In assay [3] the test system is OVCAR-3. Put plainly: Growth inhibition of human OVCAR3 cells assessed as cell growth at 10^-5 M after 48 hrs by sulforhodamine B assay relative to control. The class given is functional. Particulars: OVCAR-3, 48 h, read-out: Activity. Summed up:
as §1
(In general: In SRB staining, fixed cells bind dye roughly in proportion to their protein.)

Assay [4] relates to UACC-62. Put plainly: Growth inhibition of human UACC62 cells assessed as cell growth at 10^-5 M after 48 hrs by sulforhodamine B assay relative to control. The class given is functional. The settings on record: UACC-62, 48 h, read-out: Activity. Summed up: (§2)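 NCI-60 single-dose screen, 10^-5 M final. Cells grown in RPMI 1640 with 5% FBS and 2 mM L-glutamine, seeded at 5,000–40,000 cells/well by doubling time. Preincubated 24 h at 37°C, 5% CO2. Compound in DMSO, diluted in medium with gentamicin, then 48 h exposure. Fixed with cold TCA, SRB stained, A515 read. Percent growth vs untreated control, time-zero plate corrected.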

Assay [5] concerns SK-MEL-28. Put plainly: Growth inhibition of human SK-MEL-28 cells assessed as cell growth at 10^-5 M after 48 hrs by sulforhodamine B assay relative to control. In kind it is functional. Particulars: SK-MEL-28, 48 h, read-out: Activity. In outline: as §1
Assay [6] has as its system SNB-19. Put plainly: Growth inhibition of human SNB19 cells assessed as cell growth at 10^-5 M after 48 hrs by sulforhodamine B assay relative to control. In kind it is functional. Particulars: SNB-19, 48 h, read-out: Activity. In outline: as §1
Assay [7] concerns SF-295. As to the kind of experiment: Growth inhibition of human SF295 cells assessed as cell growth at 10^-5 M after 48 hrs by sulforhodamine B assay relative to control. Particulars: SF-295, 48 h, read-out: Activity. In kind it is functional. Summed up: as §1
For assay [8], the system named is SF-268. As to the kind of experiment: Growth inhibition of human SF268 cells assessed as cell growth at 10^-5 M after 48 hrs by sulforhodamine B assay relative to control. In kind it is functional. The settings on record: SF-268, 48 h, read-out: Activity. In outline: as §1
For assay [9], the system named is NCI-H460. As to the kind of experiment: Growth inhibition of human NCI-H460 cells assessed as cell growth at 10^-5 M after 48 hrs by sulforhodamine B assay relative to control. In kind it is functional. The settings on record: NCI-H460, 48 h, read-out: Activity. In outline: as §1
The test system of assay [10] is NCI-H23. Put plainly: Growth inhibition of human NCI-H23 cells assessed as cell growth at 10^-5 M after 48 hrs by sulforhodamine B assay relative to control. In kind it is functional. Particulars: NCI-H23, 48 h, read-out: Activity. Summed up:
as §1

The subject of assay [11] is HOP-62. Put plainly: Growth inhibition of human HOP62 cells assessed as cell growth at 10^-5 M after 48 hrs by sulforhodamine B assay relative to control. The class given is functional. Particulars: HOP-62, 48 h, read-out: Activity. Summed up: as §1
The target of assay [12] is T1, Vitamin D3 receptor (Homo sapiens, UniProt P11473).
T1 sequence (P11473 whole entry): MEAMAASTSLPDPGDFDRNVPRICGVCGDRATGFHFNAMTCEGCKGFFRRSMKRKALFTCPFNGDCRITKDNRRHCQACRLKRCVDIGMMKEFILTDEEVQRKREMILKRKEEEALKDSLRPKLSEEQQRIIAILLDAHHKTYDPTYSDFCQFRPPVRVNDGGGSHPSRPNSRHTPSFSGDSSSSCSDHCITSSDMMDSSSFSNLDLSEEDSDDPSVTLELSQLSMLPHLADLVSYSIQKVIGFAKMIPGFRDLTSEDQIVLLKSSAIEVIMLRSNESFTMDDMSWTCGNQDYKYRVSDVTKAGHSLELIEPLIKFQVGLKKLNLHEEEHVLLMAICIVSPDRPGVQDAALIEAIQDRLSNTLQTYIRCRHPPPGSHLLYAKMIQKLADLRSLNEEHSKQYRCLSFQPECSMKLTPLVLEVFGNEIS
Put plainly: Inhibition of human vitamin D3 receptor.

Assay [13] addresses Thymidylate synthase (Homo sapiens, UniProt P04818). As to the kind of experiment: Inhibition of human thymidylate synthase.
Assay [14] has as its target Proto-oncogene tyrosine-protein kinase Src (Homo sapiens, UniProt P12931). As to the kind of experiment: Inhibition of human SRC.
Assay [15] deals with MDA-MB-231. Put plainly: Growth inhibition of human MDA-MB-231 cells assessed as cell growth at 10^-5 M after 48 hrs by sulforhodamine B assay relative to control. Particulars: MDA-MB-231, 48 h, read-out: Activity. The class given is functional. In outline: as §1
Assay [16] has as its system UO-31. As to the kind of experiment: Growth inhibition of human UO31 cells assessed as cell growth at 10^-5 M after 48 hrs by sulforhodamine B assay relative to control. The class given is functional. Particulars: UO-31, 48 h, read-out: Activity. Summed up:
as §2

Assay [17] has as its system SN12C. Put plainly: Growth inhibition of human SN12C cells assessed as cell growth at 10^-5 M after 48 hrs by sulforhodamine B assay relative to control. The settings on record: read-out: Activity. The class given is functional. Summed up:
as §1

For assay [18], the system named is TK-10. As to the kind of experiment: Growth inhibition of human TK10 cells assessed as cell growth at 10^-5 M after 48 hrs by sulforhodamine B assay relative to control. In kind it is functional. The settings on record: TK-10, 48 h, read-out: Activity. Summed up:
as §2

Proto-oncogene tyrosine-protein kinase Src, sequence (P12931 2-536 limits assumed): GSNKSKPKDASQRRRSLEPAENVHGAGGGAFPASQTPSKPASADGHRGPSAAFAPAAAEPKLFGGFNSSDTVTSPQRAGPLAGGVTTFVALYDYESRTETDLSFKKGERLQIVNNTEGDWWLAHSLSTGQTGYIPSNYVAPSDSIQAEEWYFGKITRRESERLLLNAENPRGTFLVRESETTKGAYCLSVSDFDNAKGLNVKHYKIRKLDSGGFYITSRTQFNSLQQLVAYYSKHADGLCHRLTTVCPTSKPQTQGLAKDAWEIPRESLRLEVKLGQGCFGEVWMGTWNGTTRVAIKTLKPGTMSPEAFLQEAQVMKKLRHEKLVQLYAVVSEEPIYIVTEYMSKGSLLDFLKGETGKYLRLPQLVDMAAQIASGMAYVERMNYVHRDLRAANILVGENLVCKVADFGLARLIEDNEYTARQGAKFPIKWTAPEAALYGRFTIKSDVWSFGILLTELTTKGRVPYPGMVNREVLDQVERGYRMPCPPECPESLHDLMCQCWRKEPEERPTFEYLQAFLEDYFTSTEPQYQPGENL
Thymidylate synthase, sequence (P04818 whole entry): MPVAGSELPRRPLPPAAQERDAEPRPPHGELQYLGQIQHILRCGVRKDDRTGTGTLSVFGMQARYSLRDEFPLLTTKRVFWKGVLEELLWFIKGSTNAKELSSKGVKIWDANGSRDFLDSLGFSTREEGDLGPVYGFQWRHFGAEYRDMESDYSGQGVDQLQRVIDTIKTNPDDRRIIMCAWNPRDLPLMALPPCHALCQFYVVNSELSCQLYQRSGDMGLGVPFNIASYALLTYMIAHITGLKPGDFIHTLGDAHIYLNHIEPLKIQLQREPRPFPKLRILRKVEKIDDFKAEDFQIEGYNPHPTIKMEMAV

In the case of `N=c1scc(-c2ccc(Cl)cc2)n1CC(=O)N1CCN(c2ccccc2)CC1`, the growth at 10 µM in [1] turned out to be 93.3%; in [2], 109%; in [3], 113%; in assay [4], 98.1%; in assay [5], 98.6%; in [6], 100%. Moreover, the growth at 10 µM in [7] was determined as 89.7%; in assay [8] it was 105%; in [9] it was 101%; in [10] it was 98.3%; in assay [11], 109%; in assay [15], 114%. Moreover, the growth at 10 µM in assay [16] was determined as 91%; in [17] it was 99.8%; in [18], 87.2%. Besides, the inhibition constant (Ki) – broadly, the dissociation constant of the complex between target and ligand, obtained from inhibition or displacement – was 3.07 µM in [12], 5.09 µM in assay [13] and 1.9 µM in [14].

Turning to `Cc1ccc(-c2csc(=N)n2CC(=O)N2CCN(C)CC2)cc1`, the growth at 10 µM is 78% in assay [1]; 111% in assay [2]; 108% in assay [3]; 72.6% in assay [4]; 97.5% in assay [5]; 99.8% in [6]. Further, the growth at 10 µM in [7] came to 83.4%; in assay [8], 96.7%; in assay [9] it was 102%; in assay [10], 93.3%; in assay [11], 99.5%; in assay [15], 83.4%. The growth at 10 µM in [16] was 83.1%; in assay [17] it was 93.2%; in assay [18], 129%. Moreover, the inhibition constant Ki stood at 17.1 µM in [12], 19.3 µM in assay [13] and 4.73 µM in assay [14].

Turning to `N=c1scc(-c2ccccc2)n1CC(=O)N1CCN(c2ccccc2)CC1`, the growth at 10 µM in [1] turned out to be 87.5%; in assay [2], 94.5%; in assay [3] it was 109%; in assay [4] it was 93.5%; in assay [5] it was 98.8%; in [6], 98.6%. Also, the growth at 10 µM came out at 72.4% in [7]; 101% in [8]; 96.4% in assay [9]; 91.7% in assay [10]; 96.6% in assay [11]; 95% in assay [15]. Moreover, the growth at 10 µM in [16] was 58%; in [17], 101%; in [18], 127%. Moreover, the Ki turned out to be 1.6 µM in assay [12], 1.36 µM in [13] and 14.1 µM in assay [14].

Consider `Cc1ccc(-c2csc(=N)n2CC(=O)N2CCOCC2)cc1`, for which the growth at 10 µM in assay [1] was 89.2%; in assay [2], 114%; in assay [3], 108%; in assay [4] it was 98.1%; in assay [5], 108%; in assay [6], 106%. For the same molecule, the growth at 10 µM in assay [7] was found to be 83.6%; in assay [8], 101%; in assay [9], 108%; in assay [10], 97.3%; in assay [11], 112%; in assay [15], 98.4%. In addition, the growth at 10 µM in assay [16] is 95.3%; in assay [17] it was 100%; in assay [18] it was 126%. The figures for the Ki in assay [12], in [13] and in [14] were 13.7 µM, 4.06 µM and 13.3 µM, respectively.
